Measurements reported in ChEMBL document CHEMBL1649503, “Alkoxyalkyl esters of 9-(s)-(3-hydroxy-2-phosphonomethoxypropyl) adenine are potent and selective inhibitors of hepatitis B virus (HBV) replication in vitro and in HBV transgenic mice in vivo” (Antimicrob Agents Chemother, 2009).

Key:
[1] = test system: Liver; assay: AUC in Swiss-Webster mouse liver assessed per gram of tissue at 10 mg/kg, po after 24 hrs; format: ADME, organism-based; set-up: time < 24 hr, dose 10 mg/kg, route oral; details: in vivo
In short: (§1)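 Female Swiss-Webster mice (about 25 g) each got a single 10 mg/kg dose of the 14C-labeled (8-14C) ester (50 mCi/mmol) in 0.7% saline, by oral gavage or ip injection. Blood was taken at 1, 3, 6, 12 and 24 h, and liver, spleen, kidney, lung, heart and brain were excised, washed and weighed. Radioactivity was measured by scintillation counting as µM plasma equivalents or nmol/g tissue, mean of three per time point.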

[2] = test system: Lung; assay: AUC in Swiss-Webster mouse lung assessed per gram of tissue at 10 mg/kg, po after 24 hrs; format: ADME, organism-based; set-up: time < 24 hr, dose 10 mg/kg, route oral; details: in vivo; in short: as §1
[3] = test system: Hepatitis B virus; assay: Antiviral activity against HBV harboring RNA polymerase L180M/M204V mutant gene infected in human HuH7 cells assessed as decrease in viral transient transfection after 5 days; details: Huh-7, 5 days
[4] = Tmax in Swiss-Webster mouse brain at 10 mg/kg, po after 24 hrs; format: ADME, organism-based; set-up: dose 10 mg/kg, route oral; in short: as §1
[5] = test system: HepG2; assay: Drug metabolism in human HepG2 cells assessed as HPMPApp uptake at 10 uM after 48 hrs; format: ADME, cell-based; details: hepg2, 48 h
[6] = test system: Liver; assay: AUC in Swiss-Webster mouse liver assessed per gram of tissue at 10 mg/kg, ip after 24 hrs; format: ADME, organism-based; set-up: time < 24 hr, dose 10 mg/kg, route intraperitoneal; details: in vivo; in short: as §1
[7] = test system: Heart; assay: AUC in Swiss-Webster mouse heart assessed per gram of tissue at 10 mg/kg, po after 24 hrs; format: ADME, organism-based; set-up: time < 24 hr, dose 10 mg/kg, route oral; details: in vivo; in short: as §1
[8] = test system: Hepatitis B virus; assay: Antiviral activity against HBV harboring RNA polymerase L180M mutant gene infected in human HuH7 cells assessed as decrease in viral transient transfection after 5 days; details: Huh-7, 5 days
[9] = test system: Mus musculus; assay: Toxicity in transgenic mouse at 30 to 100 mg/kg, po assessed as mortality after 7 days; format: organism-based; set-up: dose 30-100 mg/kg, route oral; details: in vivo, 168 h
[10] = test system: Liver; assay: Cmax in Swiss-Webster mouse liver assessed per gram of tissue at 10 mg/kg, po after 24 hrs; format: ADME, organism-based; set-up: dose 10 mg/kg, route oral; details: in vivo; in short: as §1
[11] = test system: Brain; assay: Cmax in Swiss-Webster mouse brain assessed per gram of tissue at 10 mg/kg, ip after 24 hrs; format: ADME, organism-based; set-up: dose 10 mg/kg, route intraperitoneal; details: in vivo; in short: as §1
[12] = Tmax in Swiss-Webster mouse spleen at 10 mg/kg, po after 24 hrs; format: ADME, organism-based; set-up: dose 10 mg/kg, route oral
In short: (§2)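 Female Swiss-Webster mice (about 25 g) got one 10 mg/kg dose of the 8-14C-labeled ester (50 mCi/mmol) in 0.7% saline, by oral gavage or intraperitoneal injection. Blood was taken at 1, 3, 6, 12 and 24 h. Liver, spleen, kidney, lung, heart and brain were excised, washed and weighed. Drug plus metabolites were measured by liquid scintillation as µM plasma equivalents or nmol/g tissue. Each time point is the mean of three replicates.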

[13] = Cmax in Swiss-Webster mouse plasma assessed per gram of tissue at 10 mg/kg, po after 24 hrs; format: ADME, organism-based; set-up: dose 10 mg/kg, route oral; in short: as §1
[14] = test system: Spleen; assay: AUC in Swiss-Webster mouse spleen assessed per gram of tissue at 10 mg/kg, po after 24 hrs; format: ADME, organism-based; set-up: time < 24 hr, dose 10 mg/kg, route oral; details: in vivo; in short: as §1
[15] = test system: Brain; assay: AUC in Swiss-Webster mouse brain assessed per gram of tissue at 10 mg/kg, po after 24 hrs; format: ADME, organism-based; set-up: time < 24 hr, dose 10 mg/kg, route oral; details: in vivo; in short: as §1
[16] = test system: HepG2; assay: Drug metabolism in human HepG2 cells assessed as HPMPAp uptake at 10 uM after 48 hrs; format: ADME, cell-based; details: hepg2, 48 h
[17] = test system: Hepatitis B virus; assay: Antiviral activity against HBV infected in transgenic mouse assessed as decrease in liver viral DNA level at 4 mg/kg, po administered daily for 14 days measured post last dose; format: functional
In short: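 Homozygous male and female HBV transgenic mice (founder 1.3.32; 22.2 ± 2.8 g) received drug in distilled water by oral gavage, 0.1 ml/10 g, at 7 µmol/kg (4 mg/kg) daily for 14 days. About 0.1 g liver was lysed at necropsy, and DNA was extracted with phenol-chloroform. HBV DNA was measured by qPCR normalized to GAPDH, using duplicate CTs against a dilution standard curve, in relative units/µg cell DNA.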

[18] = test system: Kidney; assay: Cmax in Swiss-Webster mouse kidney assessed per gram of tissue at 10 mg/kg, ip after 24 hrs; format: ADME, organism-based; set-up: dose 10 mg/kg, route intraperitoneal; details: in vivo; in short: as §1
[19] = test system: HepG2; assay: Drug metabolism in human HepG2 cells assessed as HPMPAp uptake at 10 uM after 24 hrs; format: ADME, cell-based; details: hepg2, 24 h
In short: (§3)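 Nearly confluent HepG2 flasks got 14C-labeled drug (final 10 µM, 50 mCi/mmol) for 24 h. Cells were washed with cold PBS, lysed in water by two freeze-thaw cycles and sonication, then extracted with cold TCA (8% final) and centrifuged at 4°C. Supernatant was counted and analyzed by SAX ion-exchange HPLC, with metabolites assigned by retention versus reference standards.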

[20] = test system: Spleen; assay: AUC in Swiss-Webster mouse spleen assessed per gram of tissue at 10 mg/kg, ip after 24 hrs; format: ADME, organism-based; set-up: time < 24 hr, dose 10 mg/kg, route intraperitoneal; details: in vivo; in short: as §1
[21] = Tmax in Swiss-Webster mouse lung at 10 mg/kg, ip after 24 hrs; format: ADME, organism-based; set-up: dose 10 mg/kg, route intraperitoneal; in short: as §2
[22] = test system: Kidney; assay: Cmax in Swiss-Webster mouse kidney assessed per gram of tissue at 10 mg/kg, po after 24 hrs; format: ADME, organism-based; set-up: dose 10 mg/kg, route oral; details: in vivo; in short: as §1
[23] = Selectivity index, ratio of CC50 for human HepG2(2.2.15) cells to EC50 for HBV infected in human HepG2(2.2.15) cells
In short: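 Ratio from two 2.2.15 readouts after nine daily doses in RPMI/2% FBS. Extracellular HBV DNA was measured by quantitative blot hybridization and cytotoxicity by neutral red uptake (three cultures per concentration), both 24 h after the final dose.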

[24] = Tmax in Swiss-Webster mouse liver at 10 mg/kg, po after 24 hrs; format: ADME, organism-based; set-up: dose 10 mg/kg, route oral; in short: as §1
[25] = test system: Hepatitis B virus; assay: Antiviral activity against wild type HBV infected in human HuH7 cells assessed as decrease in viral transient transfection after 5 days; details: Huh-7, 5 days
[26] = test system: HepG2; assay: Drug metabolism in human HepG2 cells assessed as HPMPA uptake at 10 uM after 24 hrs; format: ADME, cell-based; details: hepg2, 24 h; in short: as §3
[27] = test system: Kidney; assay: AUC in Swiss-Webster mouse kidney assessed per gram of tissue at 10 mg/kg, ip after 24 hrs; format: ADME, organism-based; set-up: time < 24 hr, dose 10 mg/kg, route intraperitoneal; details: in vivo; in short: as §1
[28] = test system: HepG2; assay: Drug metabolism in human HepG2 cells assessed as HPMPApp uptake at 10 uM after 24 hrs; format: ADME, cell-based; details: hepg2, 24 h; in short: as §3
[29] = test system: Spleen; assay: Cmax in Swiss-Webster mouse spleen assessed per gram of tissue at 10 mg/kg, po after 24 hrs; format: ADME, organism-based; set-up: dose 10 mg/kg, route oral; details: in vivo; in short: as §1
[30] = test system: Heart; assay: Cmax in Swiss-Webster mouse heart assessed per gram of tissue at 10 mg/kg, ip after 24 hrs; format: ADME, organism-based; set-up: dose 10 mg/kg, route intraperitoneal; details: in vivo; in short: as §1
[31] = Tmax in Swiss-Webster mouse lung at 10 mg/kg, po after 24 hrs; format: ADME, organism-based; set-up: dose 10 mg/kg, route oral; in short: as §2
[32] = Tmax in Swiss-Webster mouse plasma at 10 mg/kg, ip after 24 hrs; format: ADME, organism-based; set-up: dose 10 mg/kg, route intraperitoneal; in short: as §2
[33] = test system: Lung; assay: Cmax in Swiss-Webster mouse lung assessed per gram of tissue at 10 mg/kg, ip after 24 hrs; format: ADME, organism-based; set-up: dose 10 mg/kg, route intraperitoneal; details: in vivo; in short: as §1
[34] = Cytotoxicity against human HepG2(2.2.15) cells after 24 hrs by neutral red assay; format: cell-based
In short: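 2.2.15 cells, RPMI 1640 with 2% FBS, dosed daily for nine consecutive days. Viability was read by neutral red uptake, absorbance of internalized dye at 510, 24 h after the last treatment, three cultures per concentration.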

[35] = test system: Liver; assay: Cmax in Swiss-Webster mouse liver assessed per gram of tissue at 10 mg/kg, ip after 24 hrs; format: ADME, organism-based; set-up: dose 10 mg/kg, route intraperitoneal; details: in vivo; in short: as §1

CCCCCCCCCCCCCCCCOCCCOP(=O)(O)CO[C@H](CO)Cn1cnc2c(N)ncnc21
AUC [1]: 222.2 nmol·h/g | AUC [2]: 12.8 nmol·h/g | EC50 [3]: 700 nM | EC90 [3]: 2800 nM | Tmax [4]: 3 h | Drug uptake [5]: 444 pmol | AUC [6]: 545.1 nmol·h/g | AUC [7]: 2.69 nmol·h/g | EC50 [8]: 1000 nM | EC90 [8]: 3.5 µM | Activity [9]: Toxic | Cmax [10]: 21.1 nmol/g | Cmax [11]: 0.16 nmol/g | Tmax [12]: 3 h | Cmax [13]: 1110 nM | AUC [14]: 3.9 nmol·h/g | AUC [15]: 0.68 nmol·h/g | Drug uptake [16]: 344 pmol | ED50 ([17]; Hepatitis B virus, Liver, 336 h): 0.096 µmol/kg | ED90 ([17]; dose 4 mg/kg): 2.97 µmol/kg | Cmax [18]: 22.9 nmol/g | Drug uptake [19]: 255 pmol | AUC [20]: 16.3 nmol·h/g | Tmax [21]: 1 h | Cmax [22]: 5.07 nmol/g | Selectivity Index [23]: >483 | Tmax [24]: 3 h | EC50 [25]: 800 nM | EC90 [25]: 3000 nM | Drug uptake [26]: 1007 pmol | AUC [27]: 195.7 nmol·h/g | Drug uptake [28]: 888 pmol | Cmax [29]: 0.22 nmol/g | Cmax [30]: 0.57 nmol/g | Tmax [31]: 3 h | Tmax [32]: 3 h | Cmax [33]: 2.84 nmol/g | CC50 at 24 h [34]: > 300 µM | Cmax [35]: 131.5 nmol/g
